Each block holds one compound with its values, some of them ahead of it. No end group written: not given here.
Columns and labels:
human NK1 receptor [1] = target: T1, human NK1 receptor (Homo sapiens, UniProt P25103); assay: NK1R antagonist block of SP‐induced Ca2+ mobilization in HEK‐NK1R cells; type: cell-based; conditions: antagonist 100 nM, 2 min pre‐incubation; n = 5
Outline: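 HEK-293 cells stably expressing human NK1R, grown in IMDM/10% FBS with hygromycin. Loaded with 4 μM Fura-2 AM (60–90 min, 37°C), 100 000 cells/well. After a 30-s baseline, antagonist or DMSO vehicle is added for 2 min, then the stimulus. Ratiometric Ca2+ (340/380 nm) is read over 4 min at 37°C. Paired t-test.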

LAD2 human mast cells [2] = conditions: cited from earlier work
LAD2 human mast cells [3] = conditions: cited from earlier work; remark: listed apart in the source
LAD2 human mast cells [4] = assay: CCL2 release by LAD2 mast cells; type: cell-based; conditions: 24 h
LAD2 human mast cells [5] = assay: Ca2+ mobilization in LAD2 cells; type: cell-based; conditions: Fura‐2
Outline: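 IgE-sensitized LAD2 cells (JW8 conditioned medium, 48 h), wild-type or MRGPRX2-knockdown, washed in HANKS buffer with 1 mM probenecid. Loaded with 2 μM Fura-2 AM for 60–90 min at 37°C, then plated at 60 000 cells/well. Test compound is injected after a 30-s baseline and the 340/380 nm ratio (510 nm emission) is recorded for 6 min at 37°C. Peak ratios are taken across a concentration range.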

MRGPRX2 = target: T2, MRGPRX2 (Homo sapiens, UniProt Q96LB1); assay: Antagonism of SP activation of MRGPRX2; type: cell-based; conditions: pilot studies, results not shown
T2 sequence (Q96LB1 1-330): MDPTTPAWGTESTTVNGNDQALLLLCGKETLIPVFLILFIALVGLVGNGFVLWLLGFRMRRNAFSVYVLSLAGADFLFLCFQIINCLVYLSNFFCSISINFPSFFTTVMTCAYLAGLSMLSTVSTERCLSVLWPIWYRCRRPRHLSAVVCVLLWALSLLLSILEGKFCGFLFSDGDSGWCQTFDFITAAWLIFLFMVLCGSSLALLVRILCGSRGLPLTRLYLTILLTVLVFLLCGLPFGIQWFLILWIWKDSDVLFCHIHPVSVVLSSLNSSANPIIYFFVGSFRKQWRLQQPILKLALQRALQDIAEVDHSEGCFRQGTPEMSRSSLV

LAD2 human mast cells [6] = assay: LAD2 cell degranulation; type: cell-based; conditions: β‐hexosaminidase release
Outline: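 IgE-sensitized LAD2 cells (wild-type or MRGPRX2-knockdown) in HANKS buffer pH 7.4, 35 000 cells/well, exposed to a concentration range for 30 min at 37°C. Supernatant is incubated with 4 mM p-NAG (pH 4.5) for 90 min at 37°C, quenched with glycine pH 10.7, and read at 405 nm. Release is expressed as % of Triton X-100 (0.1%) lysate total, minus spontaneous release.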

human NK1 receptor [7] = target: T1, human NK1 receptor; assay: Ca2+ mobilization in HEK‐NK1R cells; type: cell-based; conditions: even at high concentrations

T1 sequence (P25103 whole entry): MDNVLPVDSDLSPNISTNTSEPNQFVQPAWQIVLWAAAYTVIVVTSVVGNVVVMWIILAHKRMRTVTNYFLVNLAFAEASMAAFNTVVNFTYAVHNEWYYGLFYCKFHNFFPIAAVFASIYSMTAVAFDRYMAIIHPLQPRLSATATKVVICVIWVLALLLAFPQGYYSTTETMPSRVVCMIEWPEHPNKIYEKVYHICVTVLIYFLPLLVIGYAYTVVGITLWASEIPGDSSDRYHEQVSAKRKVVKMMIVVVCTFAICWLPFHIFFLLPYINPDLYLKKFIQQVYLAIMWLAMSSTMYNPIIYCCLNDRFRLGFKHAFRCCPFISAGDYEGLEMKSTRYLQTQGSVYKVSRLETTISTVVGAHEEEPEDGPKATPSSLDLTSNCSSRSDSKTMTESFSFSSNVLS

effect of antagonist pretreatment on SP responses in HEK‐NK1R cells (human NK1 receptor [1]): effectively blocked SP responses
Compound: COc1ccc(-n2nnnc2C(F)(F)F)cc1CN[C@H]1CCCN[C@H]1c1ccccc1 [GR205171, vofopitant]

Compound: C=CC[N+]1([C@H]2C[C@H]3[C@@H]4CC[C@H]5C[C@H](O)[C@@H](N6CCOCC6)C[C@]5(C)[C@H]4CC[C@]3(C)[C@H]2OC(C)=O)CCCC1 [rocuronium]
Ca^2+ mobilization in LAD2 cells, in words (LAD2 human mast cells [2]): shows a mobilization of Ca^2+
degranulation in LAD2 cells, in words (LAD2 human mast cells [3]): without triggering concomitant degranulation

activation of NK1R (Ca^2+ mobilization), in words (human NK1 receptor [7]): failed to induce significant activation
Compound: SP(1–7)‐COOH: C‐terminally truncated in vivo metabolite of SP, residues 1–7, free acid (RPKPQQF-OH; UniProt P20366 58-64, looked up, fragment)
CCL2 cytokine release from LAD2 cells, in words (LAD2 human mast cells [4]): minimal and comparable to spontaneous release
LAD2 Ca^2+ mobilization, in words (LAD2 human mast cells [5]): failed to produce cellular activation
antagonism of SP activation of MRGPRX2 (MRGPRX2): not been able to demonstrate any antagonism
LAD2 degranulation, in words (LAD2 human mast cells [6]): failed to produce cellular activation
